In the library only some 2.2% were active in any assay of this set; here they are far more common.
SIAE inh = human SIAE inhibition, primary screen | Q9HAT2 | SIAE FP-Rh probe binding, fluorescence polarization | inhibition, % at 9.66 µM | 370,000 tested, 0.69% active;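 active = inhibition above a cutoff: mean of compounds within the control limits plus 3 SD of those, cut at about 17% in these data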;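 note: 0% = plate median of compound wells and 100% = probe without SIAE protein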
mABHD4 FP = inhibits mouse alpha/beta hydrolase domain 4. Q8VD66. purified mABHD4, FP-Rh probe fluorescence polarization. inhibition, % at 8.92 µM. 370,000 tested, 0.54% active;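 active = inhibition exceeding the mean over every tested compound plus 3 SD, cut at about 30% in these data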;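 note: 0% = plate median of compound wells and 100% = S159A mutant with DMSO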
Target sequence (Q8VD66 whole entry, looked up, the tested form may be a part): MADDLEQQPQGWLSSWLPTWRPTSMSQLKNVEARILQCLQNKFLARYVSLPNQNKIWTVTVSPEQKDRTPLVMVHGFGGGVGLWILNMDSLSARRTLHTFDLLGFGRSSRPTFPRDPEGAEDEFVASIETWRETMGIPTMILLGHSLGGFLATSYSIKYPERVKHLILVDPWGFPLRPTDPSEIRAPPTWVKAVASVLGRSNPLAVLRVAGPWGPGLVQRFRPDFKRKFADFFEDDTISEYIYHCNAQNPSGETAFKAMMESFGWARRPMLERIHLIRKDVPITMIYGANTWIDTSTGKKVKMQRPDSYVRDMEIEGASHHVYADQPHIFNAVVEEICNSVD
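system = mouse ABHD4 enzyme, wild type | medium = HEPES pH 7.0, NaCl, Pluronic buffer | also added = FP-Rh probe | incubation = Enzyme–compound pre-incubation 45 min, then probe 60 min, both 25 °C | technique = fluorescence polarization, excitation 525 nm, emission 598 nm, BODIPY TMR filters | controls = S159A mutant high control, sample median low control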
LEDGF integ inh = blocks HIV-1 LEDGF/p75-dependent DNA integration | AID 743269 | inhibition, % at 3.7 µM | 370,000 tested, 0.64% active | TR-FRET IN-LEDGF/p75 DNA integration, Eu/Cy5;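 active = inhibition above the screen-wide mean plus 3 SD, cut at about 13% in these data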;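 note: signal is the Cy5 over europium emission ratio at 671 and 618 nm; 0% = plate median of compound wells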
TDP2 inh = TDP2 (human) inhibition, absorbance primary screen; 370,000 tested, 0.34% active; O95551; recombinant TDP2, T5PNP hydrolysis, p-nitrophenol absorbance 415 nm; inhibition, % at 12.8 µM;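 active = inhibition above the mean of all tested compounds plus 3 SD, set per campaign, cut at about 25% in these data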;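 note: 0% = DMSO with enzyme and 100% = buffer with substrate but no TDP2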
Target sequence (O95551 whole entry, looked up): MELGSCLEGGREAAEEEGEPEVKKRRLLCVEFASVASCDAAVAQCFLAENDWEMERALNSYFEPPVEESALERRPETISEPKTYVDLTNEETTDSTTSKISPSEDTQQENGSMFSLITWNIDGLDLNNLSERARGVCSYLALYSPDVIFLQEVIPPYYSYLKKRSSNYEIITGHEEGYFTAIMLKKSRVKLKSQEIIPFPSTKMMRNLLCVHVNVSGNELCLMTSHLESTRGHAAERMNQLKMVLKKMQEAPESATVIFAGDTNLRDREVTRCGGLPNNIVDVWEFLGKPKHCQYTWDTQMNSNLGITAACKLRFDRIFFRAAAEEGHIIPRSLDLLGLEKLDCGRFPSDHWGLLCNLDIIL
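Incubation: 2 h at 37 °C; Test system: recombinant human TDP2; Quantity: enzyme 120 nM; Read-out basis: percent inhibition; Medium: 50 mM Tris-HCl pH 7.5 with Mg2+, KCl, DTT, BSA; Repeats: single replicate; Compound: 12.8 µM single point, 1% DMSO; Signal: epi absorbance; Reagent: 5 mM T5PNP chromogenic substrate; Benchmarks: no-enzyme high, DMSO-plus-enzyme low.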
TCR-CD3 inh = blocks the human TCR-CD3 interaction. TAMRA-labeled TCR probe fluorescence, biochemical. inhibition, % at 9.4 µM. 360,000 tested, 0.37% active. AID 651800; in the data active = inhibition above about 19%;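 note: recombinant mutant TCR 2C K166C tagged with TAMRA read by polarization; 0% = receptor in buffer alone and 100% = receptor with positive control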
HTRA1 inh = blocks human HTRA1 serine peptidase. Q92743. AID 504803. 340,000 tested, 0.5% active. inhibition, % at 5.96 µM. recombinant HTRA1, FP-rhodamine activity-based probe, fluorescence polarization; in the data active = inhibition above about 36%;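 note: 0% = enzyme with DMSO and 100% = wells lacking enzyme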
TDP2 confirm = confirmation of human TDP2 inhibitors | 1,100 tested, 22% active | inhibition, % at 12.8 µM | recombinant human TDP2, absorbance read-out | shares compounds with TDP2 inh; in the data active = inhibition above about 25%;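 note: 0% = vehicle with enzyme and 100% = no enzyme buffer only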
IN multimer act = activates HIV-1 integrase multimerization in LEDGF counter-screen; shares compounds with LEDGF integ inh; TR-FRET HIV-1 integrase multimerization, biochemical; activation, % at 7.7 µM; 2,000 tested, 17% active; AID 1053131; in the data active = activation above about 8.9%
TR-FRET interf = optically interferes with TR-FRET readout in LEDGF counter-screen | shares compounds with LEDGF integ inh | TR-FRET optical interference counterscreen, HIV-1 IN multimerization | inhibition, % at 7.7 µM | 2,000 tested, under 10 active;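 active = inhibition above the mean over all tested compounds plus 3 SD, which no compound reached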;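 note: 0% = integrase with antibodies and DMSO and 100% = antibodies without integrase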
LEDGF integ conf = LEDGF/p75-dependent HIV-1 integration inhibition, confirmation. shares compounds with LEDGF integ inh. inhibition, % at 3.7 µM. 2,000 tested, 36% active. TR-FRET LEDGF/p75-dependent HIV-1 integration, biochemical. AID 1053136; in the data active = inhibition above about 14%
SIAE confirm = human SIAE inhibition, confirmation; shares compounds with SIAE inh; SIAE FP-Rh activity-based probe, fluorescence polarization; inhibition, % at 9.66 µM; 2,300 tested, 13% active; AID 1117263;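 active = mean inhibition of the replicates above the hit cutoff set in the primary screen, cut at about 17% in these data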;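 note: 0% = SIAE with DMSO and probe and 100% = probe without SIAE; inhibitors lower polarization as more probe stays unbound to SIAE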
The depositor's hits bear a star; / = not tested or not shown.

SMILES	SIAE inh	mABHD4 FP	LEDGF integ inh	TDP2 inh	TCR-CD3 inh	HTRA1 inh	TDP2 confirm	IN multimer act	TR-FRET interf	LEDGF integ conf	others
CC(C)C[C@@H]1COc2cc(N3CCSCC3)ccc2S(=O)(=O)N1C	0.7	2.6	0.0	4.4	/	/	/	/	/	/
Cc1nn2c(N3CCOCC3)cc(C(C)C)nc2c1-c1ccccc1	-3.4	6.1	-5.4	0.1	-6.6	3.5	/	/	/	/
COc1cc(C(=O)N2CCN(C3CCCCC3)CC2)cc(OC)c1OC	18.5*	10.1	-1.8	24.7*	5.7	4.5	5.7	/	/	/	SIAE confirm=9.7
CC1(c2ccc(OC(F)F)cc2)NC(=O)N(CC(=O)Nc2ccc(Cl)cc2F)C1=O (configuration not stated)	-1.8	-2.1	-2.0	4.2	-5.4	-18.4	/	/	/	/
COc1cccc(/C=N/Nc2nnc(C)n2N)c1O	5.9	1.3	47.6*	41.1*	-3.4	10.9	1.2	1.8	-9.0	-1.4
Cc1nc2c3ccccc3nc(NNC(=O)CCC(=O)N3CCC(C)CC3)n2n1	22.6*	0.8	2.2	28.7*	-4.3	-17.1	6.9	/	/	/	SIAE confirm=2.6
C=CCN(Cc1ccc(OC)cc1OC)C(C#CCCCC)c1ccccc1 (configuration not stated)	-4.0	-3.4	3.2	-3.0	/	/	/	/	/	/
C/C(=N\NC(=O)COc1ccccc1-c1ccccc1)c1ccccn1	2.1	-12.3	3.8	5.1	-5.7	-4.9	/	/	/	/
Cc1cc(NCc2ccccn2)n2nc(C)c(-c3ccc(Cl)cc3)c2n1	2.1	22.6	-1.4	5.0	0.8	16.4	/	/	/	/
COc1ccc(N(CC(=O)Nc2ccc(OC)c(OC)c2)S(=O)(=O)c2ccccc2)cc1Cl	3.1	-1.1	5.8	-16.0	-9.8	-8.6	/	/	/	/
O=C(SCc1c(O)c2ccccc2oc1=O)c1ccccc1	-2.0	-3.0	-3.5	-6.5	-4.6	-7.4	/	/	/	/
O=C(N/N=C/c1ccc2ncccc2c1)c1cc(-c2cccs2)nc2ccccc12	-70.0	-5.6	22.6*	-4.0	1.7	-19.2	/	0.1	-0.5	-2.0
CCOC(=O)c1[nH]c(=O)[nH]c1CSc1nc(C)cc(C)n1	0.1	4.7	-4.3	3.8	7.8	-0.9	/	/	/	/
Cc1nnc(N/N=C/c2ccco2)n1N	3.9	-0.9	42.8*	68.9*	1.7	8.1	6.5	4.7	-23.6	-3.4
CCOC(=O)C1=C(COC(=O)c2ccc([N+](=O)[O-])s2)NC(=O)NC1C (configuration not stated)	-0.9	-7.1	31.1*	38.7*	-6.7	35.8	41.5*	0.5	-1.6	60.6*
CCCc1cc(=O)oc2cc(OCC(=O)NCC3CCC(C(=O)O)CC3)ccc12 (configuration not stated)	8.1	25.0	33.2*	0.2	-6.6	-2.9	/	-4.0	14.4	0.5
Cc1ccc(CNc2oc(-c3cccs3)nc2C#N)cc1	-1.9	-5.4	20.9*	-22.0	2.5	-36.1	/	1.4	-7.2	1.6
Cc1ccc2c(c1)C(CS(=O)(=O)NCCc1ccccc1)NC2 (configuration not stated)	-2.8	-2.8	3.2	4.7	/	/	/	/	/	/
COc1ccc(-n2c(C)cc(/C=N/Nc3nnc(C)n3N)c2C)cc1	5.2	9.7	48.6*	73.3*	-1.2	14.7	14.0	3.4	-11.9	-2.5
C[n+]1cccc2cccc([O-])c21	10.9	17.5	15.1*	27.4*	12.8	31.6	28.4*	8.4	-29.4	53.6*
Cc1cc(/C=C2\SC(=S)NC2=O)c(C)n1C	-1.9	20.7	38.3*	25.3*	6.0	28.9	-4.1	13.7*	-48.8	11.6
Cc1nnc(N/N=C/c2ccccc2F)n1N	-2.9	13.6	55.7*	49.9*	-1.0	5.6	8.3	0.9	-3.4	-3.9
Cc1ccc(C2CCC3(CCC(=O)N3CCOC(=O)Nc3ccc(Br)cc3)CC2)cc1 (configuration not stated)	3.9	-1.1	-3.2	2.8	/	/	/	/	/	/
NC1=C(Br)C(=O)c2ncccc2C1=O	2.1	6.1	28.8*	61.7*	-1.5	13.5	65.4*	7.4	-26.3	73.2*
N#CCc1cnc2ccccc2n1	18.2*	8.1	-0.2	28.2*	2.4	28.3	21.6	/	/	/	SIAE confirm=-2.5
SMILES	SIAE inh	mABHD4 FP	LEDGF integ inh	TDP2 inh	TCR-CD3 inh	HTRA1 inh	TDP2 confirm	IN multimer act	TR-FRET interf	LEDGF integ conf	others
CN(C)c1cccc2c(S(=O)(=O)Nc3ccccn3)cccc12	9.3	1.7	19.4*	55.7*	6.5	0.3	21.4	0.4	-1.5	-1.8
O=C(Nc1ccccc1)c1cc(C2CCCCN2S(=O)(=O)c2ccc(F)cc2F)on1 (configuration not stated)	-1.9	-3.0	1.2	-8.2	5.6	/	/	/	/	/
O=C(OCC(=O)c1ccc[nH]1)c1ccc([N+](=O)[O-])cc1	8.2	4.5	-2.6	6.1	2.0	3.0	/	/	/	/
Nc1ncnc2c1ncn2[C@@H]1O[C@H](CNS(=O)(=O)CCCCl)[C@@H](O)[C@H]1O	1.1	0.5	-11.7	2.4	4.2	-4.1	/	/	/	/
O=C(C=C1SCCS1)/C=C/c1ccco1	0.4	7.9	14.3*	-8.5	12.2	-3.1	/	5.3	-26.6	35.5*
CCCNC1=C(N(C(C)=O)c2cccc(F)c2)C(=O)c2ccccc2C1=O	1.2	7.3	16.6*	26.1*	-0.4	15.8	25.1*	-2.5	8.9	14.0*
CC(C)[C@H](NS(=O)(=O)c1ccc2c(c1)OCCO2)C(=O)OCC(=O)Nc1ccccc1Cl	7.9	-1.8	0.1	4.8	4.0	-2.0	/	/	/	/
Cc1nnc(N/N=C/c2cccc(C(F)(F)F)c2)n1N	6.2	0.8	56.6*	82.5*	1.7	4.1	6.7	-2.3	8.1	-8.4
CCOC(=O)N1CCN(C2=C(NS(=O)(=O)c3ccc(C)cc3)C(=O)c3ccccc3C2=O)CC1	19.9*	19.8	14.9*	42.3*	2.5	17.4	32.0*	/	/	/	SIAE confirm=8.4
COC(=O)C1=C(C)N(C)C(=NCc2ccccc2C(F)(F)F)NC1c1cccc(F)c1 (configuration not stated)	-5.9	-3.8	1.5	-0.9	2.6	/	/	/	/	/
C/C(=C/c1[nH]c(N)[n+](CC2CC2)c1Cc1ccccc1)Cn1[nH]c(=O)n(-c2ccccc2)c1=O	7.4	8.0	0.2	1.3	/	/	/	/	/	/
Nc1ccc2nn(-c3ccccc3)nc2c1	19.3*	6.1	9.7	26.9*	-3.8	6.3	12.9	/	/	/	SIAE confirm=6.1
CN[C@H]1C[C@H]2c3[nH]c4c(-c5cccc(C)c5)cccc4c3CCN2C(=O)[C@H]1[C@H](C)O	-4.9	12.8	3.1	-3.4	/	/	/	/	/	/
